# From ChEMBL document CHEMBL1149182, “Cyclodextrin-derived diorganyl tellurides as glutathione peroxidase mimics and inhibitors of thioredoxin reductase and cancer cell growth” (J Med Chem, 2004)
# Experiments:
# Thioredoxin reductase [1] = target: T1, Thioredoxin reductase (Homo sapiens, UniProt Q16881+Q9NNW7+Q86VQ6); experiment: Inhibition of thioredoxin reductase in the presence of thioredoxinand insulin; assay type: protein assay
# In short: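 Insulin reduction coupled to Trx/TrxR, final concentrations: 100 mM HEPES pH 7.2, 5 mM EDTA, 1 mM NADPH, 1.0 μM TrxR, 0.8 μM Trx, 2.5 mg/mL bovine insulin plus inhibitor. 30 min at 37 °C, stopped with 6 M guanidine HCl/50 mM Tris pH 8.0/10 mM DTNB, absorbance at 412 nm. IC50 for 50% inhibition of thionitrobenzoate formation.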
# MCF7 = experiment: Inhibition of growth of MCF-7 breast cancer cells in culture; assay type: functional, cell-based; settings: Homo sapiens
# In short: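 Human MCF-7 cells seeded at 3000/well in DMEM + 10% FBS, 16 h at 37 °C, 5.5% CO2, then compound 0.1–20 μM for 72 h. MTT added for 3 h, formazan dissolved in DMSO, dual OD read at 595/655 nm. Viability given as % of untreated control. IC50 is concentration halving growth versus control. Triplicate determinations.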
# Thioredoxin reductase [2] = target: T1, Thioredoxin reductase; experiment: Inhibition of thioredoxin reductase; assay type: protein assay
# In short: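 TrxR-only activity in HE buffer (100 mM HEPES pH 7.2, 5 mM EDTA) with 1.0 μM TrxR, 10 mM DTNB, 1 mM NADPH and inhibitor (final). Compound and enzyme added first, reaction started with NADPH/DTNB at 37 °C. OD 412 nm read every 10 s for initial linear rates. IC50 is 50% inhibition of thionitrobenzoate formation.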
Structure (SMILES),IC50 (Thioredoxin reductase [1]) [µM],IC50 (MCF7) [µM],IC50 (Thioredoxin reductase [2]) [µM]
CN(C)c1ccc([Te]CC2O[C@@H]3O[C@@H]4C(CO)O[C@H](O[C@@H]5C(CO)O[C@H](O[C@@H]6C(CO)O[C@@H](O[C@@H]7C(CO)O[C@H](O[C@@H]8C(CO)O[C@H](O[C@@H]9C(CO)O[C@H](O[C@H]2C(O)C3O)C(O)C9O)C(O)C8O)C(O)C7O)C(O)C6O)C(O)C5O)C(O)C4O)cc1 (stereo partly specified),3.4,10.4,0.26
COc1ccc([Te]CC2O[C@@H]3O[C@@H]4C(CO)O[C@H](O[C@@H]5C(CO)O[C@H](O[C@@H]6C(CO)O[C@@H](O[C@@H]7C(CO)O[C@H](O[C@@H]8C(CO)O[C@H](O[C@@H]9C(CO)O[C@H](O[C@H]2C(O)C3O)C(O)C9O)C(O)C8O)C(O)C7O)C(O)C6O)C(O)C5O)C(O)C4O)cc1 (stereo partly specified),7.6,4.6,1.6
OCC1O[C@@H]2O[C@@H]3C(C[Se]c4ccccc4)O[C@H](O[C@@H]4C(CO)O[C@H](O[C@@H]5C(CO)O[C@H](O[C@@H]6C(CO)O[C@@H](O[C@@H]7C(CO)O[C@H](O[C@@H]8C(CO)O[C@H](O[C@H]1C(O)C2O)C(O)C8O)C(O)C7O)C(O)C6O)C(O)C5O)C(O)C4O)C(O)C3O (stereo partly specified),18,10.2,17.8
OCC1O[C@@H]2O[C@@H]3C(CO)O[C@H](O[C@@H]4C(CO)O[C@H](O[C@@H]5C(CO)O[C@@H](O[C@@H]6C(CO)O[C@H](O[C@@H]7C(C[Te]CC8O[C@@H]9O[C@@H]%10C(CO)O[C@@H](O[C@@H]%11C(CO)O[C@H](O[C@@H]%12C(CO)O[C@H](O[C@@H]%13C(CO)O[C@H](O[C@@H]%14C(CO)O[C@H](O[C@@H]%15C(CO)O[C@H](O[C@H]8C(O)C9O)C(O)C%15O)C(O)C%14O)C(O)C%13O)C(O)C%12O)C(O)C%11O)C(O)C%10O)O[C@H](O[C@@H]8C(CO)O[C@H](O[C@H]1C(O)C2O)C(O)C8O)C(O)C7O)C(O)C6O)C(O)C5O)C(O)C4O)C(O)C3O (stereo partly specified),0.5,1.4,2.4
CCCC[Te]CC1O[C@@H]2O[C@@H]3C(CO)O[C@H](O[C@@H]4C(CO)O[C@H](O[C@@H]5C(CO)O[C@@H](O[C@@H]6C(CO)O[C@H](O[C@@H]7C(CO)O[C@H](O[C@@H]8C(CO)O[C@H](O[C@H]1C(O)C2O)C(O)C8O)C(O)C7O)C(O)C6O)C(O)C5O)C(O)C4O)C(O)C3O (stereo partly specified),1.2,6,18
OCC1O[C@@H]2O[C@@H]3C(C[Te]c4ccc(O)cc4)O[C@H](O[C@@H]4C(CO)O[C@H](O[C@@H]5C(CO)O[C@H](O[C@@H]6C(CO)O[C@@H](O[C@@H]7C(CO)O[C@H](O[C@@H]8C(CO)O[C@H](O[C@H]1C(O)C2O)C(O)C8O)C(O)C7O)C(O)C6O)C(O)C5O)C(O)C4O)C(O)C3O (stereo partly specified),4,1.6,18
OCC1O[C@@H]2O[C@@H]3C(C[Te]c4ccccc4)O[C@H](O[C@@H]4C(CO)O[C@H](O[C@@H]5C(CO)O[C@H](O[C@@H]6C(CO)O[C@@H](O[C@@H]7C(CO)O[C@H](O[C@@H]8C(CO)O[C@H](O[C@H]1C(O)C2O)C(O)C8O)C(O)C7O)C(O)C6O)C(O)C5O)C(O)C4O)C(O)C3O (stereo partly specified),7.6,10.1,1.6
